Assays:
[1] = system: Rattus norvegicus; assay: Decrease in total cholesterol levels in high-cholesterol diet fed Wistar rat at 4 mg/kg/day; type: functional; parameters: scale not given: the % may be the effect or the level left
Outline: (§1)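 Rats fed a high-cholesterol, high-fat diet; drug suspended in 0.5% sodium carboxymethyl cellulose (40 mg/100 ml) and given intragastrically at 4 mg/kg/day. After a 16 h fast, tail blood was collected and serum total cholesterol and LDL-cholesterol measured. 8–18 rats per group; percent change calculated against high-cholesterol-diet animals.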

[2] = system: Rattus norvegicus; assay: Decrease in LDL-cholesterol levels in high-cholesterol diet fed Wistar rat at 4 mg/kg/day; type: functional; parameters: scale not given: the % may be the effect or the level left; outline: as §1

SMILES	Activity [1]	Activity [2]
O=C1[C@@H](c2ccc(F)cc2)[C@H](c2ccc(O)cc2)N1CC[C@@H](O)c1ccc(F)cc1	-18%	-35%
O=C1[C@@H](c2ccc(F)cc2)[C@H](c2ccc(O)cc2)N1CC[C@H](O)c1ccc(F)cc1	-25%	-29%
O=C1[C@H](CC[C@H](O)c2ccc(F)cc2)[C@@H](c2ccc(O)cc2)N1c1ccc(F)cc1 [EZETIMIBE]	-51%	-47%
O=C1[C@H](c2ccc(F)cc2)[C@@H](c2ccc(O)cc2)N1CC[C@H](O)c1ccc(F)cc1	-26%	-22%
O=C1[C@H](c2ccc(F)cc2)[C@@H](c2ccc(O)cc2)N1CC[C@@H](O)c1ccc(F)cc1	-17%	-5%

Source: ChEMBL document CHEMBL1143769, “Ezetimibe analogs with a reorganized azetidinone ring: Design, synthesis, and evaluation of cholesterol absorption inhibitions” (2007)
